Tb MetRS inh: Trypanosoma brucei MetRS inhibition; purified T. brucei MetRS, ATP depletion, Kinase-Glo luminescence; inhibition, % at 11.9 µM; 360,000 compounds, 0.4% hits;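 active = inhibition above a per-plate cutoff of the control wells' mean inhibition plus 3 SD, cut at about 5.5% in these data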;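 note: 0% = DMSO wells median and 100% = median of wells with control inhibitor compound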
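Dosing: 11.9 µM compound single dose, 0.9% DMSO; Assay system: purified T. brucei MetRS enzyme; Measured by: Kinase-Glo luciferase luminescence reporting remaining unconsumed ATP; Schedule: 15 min plus 2 h at 25 °C.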
DYRK1A inh: blocks rat Dyrk1A kinase activity; ADP-Glo luminescence, NFATc1 peptide; inhibition, % at 12.5 µM; 310,000 compounds, 0.43% hits; AID 504441; in the data active = inhibition above about 50%;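 note: plate controls were vehicle with enzyme for no effect and no enzyme for full effect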
CDK5 inh: CDK5/p35 (human) kinase inhibition; inhibition, % at 10 µM; AID 488839; 330,000 compounds, 0.01% hits; Q00535+Q15078; Recombinant CDK5/p35, ADP-Glo luminescence, 60 min;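 active = highest replicate inhibition of at least 50% and at least 75% of replicates reaching 50%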;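 note: plate controls were DMSO neutral control for no effect and GW8510 at 10 µM for full effect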
Target sequence (Q00535 whole entry, looked up): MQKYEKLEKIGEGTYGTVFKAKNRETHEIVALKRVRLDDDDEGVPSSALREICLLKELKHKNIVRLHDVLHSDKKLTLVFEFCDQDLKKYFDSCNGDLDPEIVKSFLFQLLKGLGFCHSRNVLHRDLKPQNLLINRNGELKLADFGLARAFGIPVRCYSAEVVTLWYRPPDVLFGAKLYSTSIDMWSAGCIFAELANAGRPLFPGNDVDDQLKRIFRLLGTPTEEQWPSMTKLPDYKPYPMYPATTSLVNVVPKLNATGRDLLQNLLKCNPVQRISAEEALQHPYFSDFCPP
Target sequence (Q15078 whole entry, looked up): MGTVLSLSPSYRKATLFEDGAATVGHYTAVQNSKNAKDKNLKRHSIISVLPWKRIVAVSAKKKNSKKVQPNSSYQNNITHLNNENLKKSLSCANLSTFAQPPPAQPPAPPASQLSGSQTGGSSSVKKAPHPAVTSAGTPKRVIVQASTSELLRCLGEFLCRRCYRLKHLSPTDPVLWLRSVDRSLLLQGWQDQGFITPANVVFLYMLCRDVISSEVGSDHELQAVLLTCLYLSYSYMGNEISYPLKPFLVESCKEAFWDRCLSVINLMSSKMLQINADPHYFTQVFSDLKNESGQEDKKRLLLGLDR
CAL PDZ FP-1: inhibitors of human CAL PDZ peptide binding | Q9HD26 | purified CAL PDZ, TMR-peptide fluorescence polarization, 1 h | inhibition, % at 20 µM | 330,000 compounds, 0.02% hits;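 active = highest replicate inhibition of at least 40%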;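 note: plate controls were DMSO neutral control wells for no effect and unlabeled competitor peptide control wells for full effect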
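Test system: purified CerCALP PDZ construct; Compound dosing: one concentration, 20 µM compound; Also added: TMR-labelled reporter peptide T*-PRC34 bound in PDZ groove; Read-out: inhibition from polarization loss; Controls: unlabelled peptide and DMSO controls; Signal: FP readout, S and P plane fluorescence; Incubation: 1 h at RT.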
CAL PDZ FP-2: CAL PDZ (human) peptide binding inhibition; Q9HD26; purified CAL PDZ, TMR-peptide fluorescence polarization, 1 h; inhibition, % at 24.9 µM; 300,000 compounds, 0.92% hits; AID 602252;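 active = mean inhibition of at least 30% with at least half of replicates also reaching 30%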;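 note: 0% = DMSO neutral control and 100% = excess unlabeled competitor peptide PRC23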
PvdQ acylase: blocks Pseudomonas aeruginosa PvdQ acylase activity; purified PvdQ acylase, fluorescence plate reader; inhibition, % at 10 µM; 340,000 compounds, 0.063% hits; in the data active = inhibition above about 30%, passing the limit was not always enough;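 note: 0% = vehicle neutral wells and 100% = reference inhibitor wells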
* hit, by the source's call. Most compounds without a hit are left out; they make up all but 1.4% or so of the library.

Screening Cc1ccc(NC(=O)CN(C)CC(=O)NC2CCCc3ccccc32)cc1 (stereo unspecified) returned Tb MetRS inh 0.4, DYRK1A inh -4.1, CDK5 inh 0.8, CAL PDZ FP-1 -2.0, CAL PDZ FP-2 -4.2 and PvdQ acylase -7.9.
For O=C(Nc1ccnn1C1CCN(C2CCC2)CC1)c1ccccc1 the results were Tb MetRS inh -0.4, DYRK1A inh -5.5, CDK5 inh -0.8, CAL PDZ FP-1 -0.1, CAL PDZ FP-2 68.6* and PvdQ acylase -13.3.
Screening CC1(C)CC(NC(=O)C2CCN(S(=O)(=O)c3ccccc3C(F)(F)F)CC2)CC(C)(C)N1 returned Tb MetRS inh -0.3, DYRK1A inh -1.9, CDK5 inh -1.9, CAL PDZ FP-1 1.3, CAL PDZ FP-2 -2.2 and PvdQ acylase -28.5.
Screening COc1ccccc1N1CN(S(=O)(=O)c2ccc(C)cc2)c2nc3ccccc3nc21 returned Tb MetRS inh -0.1, CDK5 inh 0.4, CAL PDZ FP-1 -0.2, CAL PDZ FP-2 110.0* and PvdQ acylase -17.0.
Screening CC(C)CCn1c(N2CCC(C(N)=O)CC2)nc2c1c(=O)[nH]c(=O)n2C returned Tb MetRS inh 0.0, DYRK1A inh 2.5, CDK5 inh -0.1, CAL PDZ FP-2 41.8* and PvdQ acylase -11.0.
Screening Cc1cccc2nc(-c3cccc(NC(=O)Cc4ccccc4)c3)cn12 returned Tb MetRS inh -0.9, DYRK1A inh 13.2, CDK5 inh 0.6, CAL PDZ FP-1 -5.9, CAL PDZ FP-2 -3.3 and PvdQ acylase 8.7.
`COCCCn1cc(CN(C)C2CN(Cc3cn(CCCOC)nn3)S(=O)(=O)C2)nn1` (stereo unspecified) gave Tb MetRS inh -1.6.
Screening C[C@H]1CN([C@@H](C)CO)C(=O)c2cccc(NC(=O)Nc3ccc(C(F)(F)F)cc3)c2O[C@@H]1CN(C)Cc1ccc(Cl)c(Cl)c1 returned Tb MetRS inh -0.4, DYRK1A inh 3.6, CDK5 inh 0.0, CAL PDZ FP-1 -1.0, CAL PDZ FP-2 -1.6 and PvdQ acylase -9.1.
Screening CC(NC(=O)CCC(=O)NCc1ccc(F)cc1)c1ccccc1 (stereo unspecified) returned Tb MetRS inh -0.1, DYRK1A inh -2.1, CDK5 inh -2.1, CAL PDZ FP-1 -0.8, CAL PDZ FP-2 87.9* and PvdQ acylase -18.8.
For O=C(CSc1nc2ccccc2[nH]1)N1CCN(c2ccc(F)cc2)CC1 the results were Tb MetRS inh 1.1, DYRK1A inh -1.5, CDK5 inh 1.6, CAL PDZ FP-1 -1.0, CAL PDZ FP-2 -1.7 and PvdQ acylase -16.2.
Cc1cccc(C)c1NC(=O)C(c1ccccc1)N1CCN(C/C=C/c2ccccc2)CC1 (stereo unspecified) was read as Tb MetRS inh -0.4.
For CCOC(=O)C1(CCCc2ccccc2)CCN(C(=O)c2n[nH]c(CC)c2C)CC1 the results were Tb MetRS inh -0.4.
For CCc1c(C)c(C#N)c2nc3ccccc3n2c1NCC1CCCO1 (stereo unspecified) the results were Tb MetRS inh -0.6, DYRK1A inh 11.2, CDK5 inh 0.5, CAL PDZ FP-1 0.2, CAL PDZ FP-2 31.5* and PvdQ acylase -14.3.
`Cc1nnc(NC(=O)CN2C(=O)NC3(CCCC3)C2=O)s1` gave Tb MetRS inh -0.2, DYRK1A inh -3.3, CDK5 inh 0.4, CAL PDZ FP-1 1.0, CAL PDZ FP-2 -4.0 and PvdQ acylase -8.4.
Screening c1ccc(-c2ccc(-c3ccccn3)s2)nc1 returned Tb MetRS inh -0.4, DYRK1A inh 11.1, CDK5 inh 3.1, CAL PDZ FP-1 -0.8, CAL PDZ FP-2 40.9* and PvdQ acylase -0.8.
For Cc1cc(F)c(F)cc1C(=O)N1CCCC1 the results were Tb MetRS inh -0.8, DYRK1A inh -1.2, CDK5 inh 0.1, CAL PDZ FP-1 0.1, CAL PDZ FP-2 52.9* and PvdQ acylase -10.5.
For N#CC(c1ccc(Cl)cc1)c1ccc(Cl)nn1 (stereo unspecified) the results were Tb MetRS inh -0.4, DYRK1A inh -0.7, CDK5 inh -0.2, CAL PDZ FP-1 -0.8, CAL PDZ FP-2 -2.1 and PvdQ acylase 80.0*.
For OC(c1ccc(F)cc1)c1nc(-c2cc3ccccc3o2)cs1 (stereo unspecified) the results were Tb MetRS inh -0.2.
For COc1ccc2c(c1)c(=O)oc1c(C)c(OCc3ccc(C(=O)O)cc3)ccc12 the results were Tb MetRS inh -1.0, DYRK1A inh 2.8, CDK5 inh 2.0, CAL PDZ FP-1 -1.7, CAL PDZ FP-2 -4.0 and PvdQ acylase -8.2.
O=C(C(=O)N1CCN(c2ccccc2)CC1)c1ccccc1 was read as Tb MetRS inh -0.6.
CN(CC(=O)NCC(=O)Nc1ccc(F)cc1)CC(=O)Nc1ccc(Cl)c(C(F)(F)F)c1 was read as Tb MetRS inh -0.1, CDK5 inh 1.5, CAL PDZ FP-1 -0.6, CAL PDZ FP-2 46.7* and PvdQ acylase -8.1.
